# Test results published in ChEMBL document CHEMBL4219113, “Pyridazine and pyridazinone derivatives as potent and selective factor XIa inhibitors” (Bioorg Med Chem Lett, 2018).
# Key:
# [1] = biological target: Coagulation factor XI (Homo sapiens, UniProt P03951); experiment: Inhibition of human factor 11a using pyro-Glu-Pro-Arg-pNA as substrate measured after 10 to 120 mins by spectrophotometric method
# [2] = system: Plasma; experiment: Anticoagulant activity in human plasma assessed as increase in activated partial thromboplastin time; format: functional
# In short: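 In vitro clotting test in human plasma measuring activated partial thromboplastin time (aPTT). EC1.5x is the concentration that extends aPTT to 1.5-fold.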
# [3] = Half life in human liver microsomes pretreated for 5 mins followed by NADPH addition by UV-LC/MS analysis; format: ADME, microsome
# [4] = Clearance in dog at 0.2 to 0.5 mg/kg, po or 0.2 to 0.4 mg/kg, iv administered as cassette dose; format: ADME, organism-based, Canis lupus familiaris; details: in vivo
# In short: (§1)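 Dogs received cassette dosing at 0.2–0.5 mg/kg orally and 0.2–0.4 mg/kg intravenously. The iv vehicle was 10% DMAC, 10% EtOH, 10% PG and 70% water. The oral vehicle was 10% EtOH, 70% PEG400 and 20% TPGS.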
# [5] = Volume of distribution at steady state in dog at 0.2 to 0.5 mg/kg, po or 0.2 to 0.4 mg/kg, iv administered as cassette dose; format: ADME, organism-based, Canis lupus familiaris; details: in vivo, read-out: Vdss; in short: as §1
# [6] = Half life in dog at 0.2 to 0.5 mg/kg, po or 0.2 to 0.4 mg/kg, iv administered as cassette dose; format: ADME, organism-based, Canis lupus familiaris; details: in vivo; in short: as §1
# [7] = Oral bioavailability in dog at 0.2 to 0.5 mg/kg; format: ADME, organism-based, Canis lupus familiaris; details: in vivo; in short: as §1
# [8] = biological target: T1, Coagulation factor VII (Homo sapiens, UniProt P08709); experiment: Inhibition of human factor 7a
# T1 sequence (P08709 whole entry): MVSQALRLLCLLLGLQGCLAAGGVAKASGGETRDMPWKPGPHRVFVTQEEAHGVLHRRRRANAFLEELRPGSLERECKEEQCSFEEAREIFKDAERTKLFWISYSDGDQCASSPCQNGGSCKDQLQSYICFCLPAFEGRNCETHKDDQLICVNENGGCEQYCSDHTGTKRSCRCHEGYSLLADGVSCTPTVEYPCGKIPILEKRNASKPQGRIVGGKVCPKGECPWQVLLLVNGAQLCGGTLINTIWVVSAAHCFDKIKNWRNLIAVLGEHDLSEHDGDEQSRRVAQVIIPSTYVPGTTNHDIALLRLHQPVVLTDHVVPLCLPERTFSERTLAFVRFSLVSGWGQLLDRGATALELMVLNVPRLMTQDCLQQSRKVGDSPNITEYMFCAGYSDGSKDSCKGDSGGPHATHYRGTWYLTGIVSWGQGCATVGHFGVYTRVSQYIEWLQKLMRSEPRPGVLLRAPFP
# [9] = biological target: Coagulation factor IX (Homo sapiens, UniProt P00740); experiment: Inhibition of human factor 9a
# Chain of Coagulation factor IX (P00740 47-191 limits assumed): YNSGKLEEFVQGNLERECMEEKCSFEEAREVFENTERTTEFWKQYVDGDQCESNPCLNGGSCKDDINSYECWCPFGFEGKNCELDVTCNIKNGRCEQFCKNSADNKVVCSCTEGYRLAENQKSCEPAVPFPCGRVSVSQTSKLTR
# Chain of Coagulation factor IX (P00740 227-461 limits assumed): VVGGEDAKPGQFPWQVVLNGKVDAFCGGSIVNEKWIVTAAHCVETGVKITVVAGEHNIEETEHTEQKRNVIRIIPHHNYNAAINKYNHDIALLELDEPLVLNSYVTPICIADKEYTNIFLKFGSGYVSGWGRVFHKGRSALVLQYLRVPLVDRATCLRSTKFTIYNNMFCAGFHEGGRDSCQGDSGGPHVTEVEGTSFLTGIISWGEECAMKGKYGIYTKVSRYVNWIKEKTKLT
# [10] = biological target: Coagulation factor X (Homo sapiens, UniProt P00742); experiment: Inhibition of human factor 10a
# Chain of Coagulation factor X (P00742 41-179 limits assumed): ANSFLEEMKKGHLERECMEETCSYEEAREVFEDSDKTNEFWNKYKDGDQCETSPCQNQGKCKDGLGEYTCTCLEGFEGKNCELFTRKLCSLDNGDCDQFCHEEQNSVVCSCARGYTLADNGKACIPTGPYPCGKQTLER
# Chain of Coagulation factor X (P00742 235-488 limits assumed): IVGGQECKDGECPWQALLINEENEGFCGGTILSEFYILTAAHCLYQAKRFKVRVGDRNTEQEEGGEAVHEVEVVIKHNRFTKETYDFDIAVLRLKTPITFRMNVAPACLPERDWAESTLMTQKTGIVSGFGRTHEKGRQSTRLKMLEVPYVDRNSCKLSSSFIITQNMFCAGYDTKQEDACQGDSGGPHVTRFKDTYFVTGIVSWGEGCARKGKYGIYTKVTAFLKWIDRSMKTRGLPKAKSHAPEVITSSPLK
# [11] = biological target: Prothrombin (Homo sapiens, UniProt P00734); experiment: Inhibition of human thrombin
# [12] = biological target: Trypsin (Homo sapiens, UniProt P07477+P07478+P35030); experiment: Inhibition of human trypsin; format: protein assay
# [13] = biological target: Plasma kallikrein (Homo sapiens, UniProt P03952); experiment: Inhibition of human plasma kallikrein
# Chain of Plasma kallikrein (P03952 20-390 limits assumed): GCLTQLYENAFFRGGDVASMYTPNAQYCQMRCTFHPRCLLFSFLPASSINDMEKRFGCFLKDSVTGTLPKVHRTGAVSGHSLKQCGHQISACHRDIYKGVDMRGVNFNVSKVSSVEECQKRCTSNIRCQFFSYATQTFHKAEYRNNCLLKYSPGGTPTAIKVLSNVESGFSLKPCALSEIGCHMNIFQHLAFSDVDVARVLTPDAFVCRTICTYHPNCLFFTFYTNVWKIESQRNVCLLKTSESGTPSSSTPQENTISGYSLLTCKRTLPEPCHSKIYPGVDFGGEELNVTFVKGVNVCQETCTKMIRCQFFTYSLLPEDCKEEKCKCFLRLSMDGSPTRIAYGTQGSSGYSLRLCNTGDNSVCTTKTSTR
# Chain of Plasma kallikrein (P03952 391-638 limits assumed): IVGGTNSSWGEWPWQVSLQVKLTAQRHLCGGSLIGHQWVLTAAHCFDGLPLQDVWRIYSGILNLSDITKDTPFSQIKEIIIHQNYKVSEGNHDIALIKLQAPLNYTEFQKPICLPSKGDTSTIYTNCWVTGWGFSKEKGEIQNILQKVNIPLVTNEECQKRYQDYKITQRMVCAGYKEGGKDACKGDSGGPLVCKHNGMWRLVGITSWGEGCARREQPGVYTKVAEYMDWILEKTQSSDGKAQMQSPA
# [14] = biological target: Vitamin K-dependent protein C (Homo sapiens, UniProt P04070); experiment: Inhibition of human activated protein C
# Chain of Vitamin K-dependent protein C (P04070 43-197 limits assumed): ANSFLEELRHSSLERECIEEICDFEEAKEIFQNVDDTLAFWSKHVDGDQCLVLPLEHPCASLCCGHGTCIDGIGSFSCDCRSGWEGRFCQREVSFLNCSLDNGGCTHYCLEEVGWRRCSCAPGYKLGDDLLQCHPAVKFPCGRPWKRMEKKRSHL
# Chain of Vitamin K-dependent protein C (P04070 212-461 limits assumed): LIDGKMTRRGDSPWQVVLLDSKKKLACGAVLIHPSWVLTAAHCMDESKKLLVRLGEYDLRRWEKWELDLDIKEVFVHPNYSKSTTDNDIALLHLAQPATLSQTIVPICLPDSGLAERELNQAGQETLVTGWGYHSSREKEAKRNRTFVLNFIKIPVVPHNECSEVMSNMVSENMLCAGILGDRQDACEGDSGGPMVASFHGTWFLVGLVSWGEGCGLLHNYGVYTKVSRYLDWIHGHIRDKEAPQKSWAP
# [15] = biological target: Plasminogen (Homo sapiens, UniProt P00747); experiment: Inhibition of human plasmin
# Chain of Plasminogen (P00747 97-580 limits assumed): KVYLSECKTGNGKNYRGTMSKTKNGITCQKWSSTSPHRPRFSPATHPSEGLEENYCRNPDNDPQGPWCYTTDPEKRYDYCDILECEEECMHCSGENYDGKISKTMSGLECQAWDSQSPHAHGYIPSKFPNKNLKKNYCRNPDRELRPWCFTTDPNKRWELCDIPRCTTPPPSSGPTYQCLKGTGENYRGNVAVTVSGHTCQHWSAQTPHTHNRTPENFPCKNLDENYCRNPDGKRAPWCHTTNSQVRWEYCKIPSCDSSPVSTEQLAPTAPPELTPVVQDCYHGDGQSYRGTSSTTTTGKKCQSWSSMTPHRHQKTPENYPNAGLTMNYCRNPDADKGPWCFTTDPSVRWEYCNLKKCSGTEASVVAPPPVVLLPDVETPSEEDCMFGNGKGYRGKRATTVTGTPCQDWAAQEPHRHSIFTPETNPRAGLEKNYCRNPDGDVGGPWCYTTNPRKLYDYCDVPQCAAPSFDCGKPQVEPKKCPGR
# Chain of Plasminogen (P00747 581-810 limits assumed): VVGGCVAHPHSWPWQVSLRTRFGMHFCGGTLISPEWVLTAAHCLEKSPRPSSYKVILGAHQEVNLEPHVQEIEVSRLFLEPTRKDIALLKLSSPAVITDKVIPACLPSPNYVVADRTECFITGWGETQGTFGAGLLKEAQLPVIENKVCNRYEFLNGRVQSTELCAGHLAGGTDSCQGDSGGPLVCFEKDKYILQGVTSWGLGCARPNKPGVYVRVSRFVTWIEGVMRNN
# [16] = biological target: Tissue-type plasminogen activator (Homo sapiens, UniProt P00750); experiment: Inhibition of human TPA
# Chain of Tissue-type plasminogen activator (P00750 whole entry): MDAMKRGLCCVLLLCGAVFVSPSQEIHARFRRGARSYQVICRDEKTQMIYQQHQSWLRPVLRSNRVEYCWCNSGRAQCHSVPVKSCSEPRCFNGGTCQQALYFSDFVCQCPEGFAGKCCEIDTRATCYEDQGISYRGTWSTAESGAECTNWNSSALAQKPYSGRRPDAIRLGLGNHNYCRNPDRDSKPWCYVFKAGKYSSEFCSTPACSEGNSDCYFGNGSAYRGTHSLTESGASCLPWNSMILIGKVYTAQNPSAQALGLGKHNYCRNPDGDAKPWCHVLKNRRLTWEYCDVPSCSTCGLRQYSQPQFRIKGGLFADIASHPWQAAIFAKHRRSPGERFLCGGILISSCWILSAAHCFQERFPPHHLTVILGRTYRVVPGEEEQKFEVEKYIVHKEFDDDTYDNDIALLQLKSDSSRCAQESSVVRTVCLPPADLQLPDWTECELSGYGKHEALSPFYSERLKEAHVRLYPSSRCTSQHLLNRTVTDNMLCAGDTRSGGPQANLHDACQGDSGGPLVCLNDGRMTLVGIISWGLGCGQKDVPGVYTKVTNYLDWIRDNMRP
# [17] = biological target: Urokinase-type plasminogen activator (Homo sapiens, UniProt P00749); experiment: Inhibition of human urokinase
# [18] = Inhibition of human chymotrypsin
# [19] = Oral bioavailability in dog at 0.5 mg/kg; format: ADME, organism-based, Canis lupus familiaris; details: in vivo; in short: as §1
# Chain of Coagulation factor XI (P03951 19-387 limits assumed): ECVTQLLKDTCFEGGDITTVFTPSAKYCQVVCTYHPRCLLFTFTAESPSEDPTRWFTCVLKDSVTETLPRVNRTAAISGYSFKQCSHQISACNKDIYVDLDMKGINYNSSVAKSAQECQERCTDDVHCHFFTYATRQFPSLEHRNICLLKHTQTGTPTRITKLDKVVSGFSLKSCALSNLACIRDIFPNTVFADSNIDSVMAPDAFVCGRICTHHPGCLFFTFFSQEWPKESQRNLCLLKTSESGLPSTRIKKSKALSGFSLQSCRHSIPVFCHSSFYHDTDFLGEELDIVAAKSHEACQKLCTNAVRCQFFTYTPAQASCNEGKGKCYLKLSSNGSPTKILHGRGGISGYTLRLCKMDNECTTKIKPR
# Chain of Coagulation factor XI (P03951 388-625 limits assumed): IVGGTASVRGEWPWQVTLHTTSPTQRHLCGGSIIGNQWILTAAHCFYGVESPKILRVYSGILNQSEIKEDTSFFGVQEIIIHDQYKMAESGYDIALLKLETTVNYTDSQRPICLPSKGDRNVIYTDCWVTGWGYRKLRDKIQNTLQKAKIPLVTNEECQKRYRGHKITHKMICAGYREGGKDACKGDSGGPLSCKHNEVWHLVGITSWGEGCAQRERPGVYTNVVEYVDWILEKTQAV
Compound,Ki [1],half-life [3],clearance [4],Vd [5],half-life [6],bioavailability [7],EC1.5 [2],further results
COC(=O)Nc1ccc(-c2cc([C@H](Cc3ccccc3)NC(=O)/C=C/c3cc(Cl)ccc3-n3cnnn3)nnc2OC)cc1,36 nM,–,–,–,–,–,50 µM,–
COC(=O)Nc1ccc(-c2cc([C@H](Cc3ccccc3)NC(=O)/C=C/c3cc(Cl)ccc3-n3cnnn3)c(=O)[nH]n2)cc1,22 nM,–,–,–,–,–,19 µM,–
COC(=O)Nc1ccc(-c2cc([C@H](Cc3ccncc3)NC(=O)/C=C/c3cc(Cl)ccc3-n3cnnn3)nnc2Cl)cc1,12 nM,2.8 min,–,–,–,–,6.2 µM,–
CNC(=O)c1nnc([C@H](Cc2ccccc2)NC(=O)/C=C/c2cc(Cl)ccc2-n2cnnn2)cc1-c1ccc(NC(=O)OC)cc1,31 nM,–,–,–,–,–,45 µM,–
COC(=O)Nc1ccc(-c2cc([C@H](Cc3ccccc3)NC(=O)/C=C/c3cc(Cl)ccc3-n3cnnn3)n[nH]c2=O)cc1,10 nM,–,–,–,–,–,11 µM,–
COC(=O)Nc1ccc(-c2nc([C@H](Cc3ccccc3)NC(=O)/C=C/c3cc(Cl)ccc3-n3cnnn3)[nH]c2Cl)cc1,–,–,–,–,–,–,5.3 µM,–
COC(=O)Nc1ccc(-c2cc([C@H](CC(=O)N3CC[C@@H](O)C3)NC(=O)/C=C/c3cc(Cl)ccc3-n3cnnn3)nnc2Cl)cc1,26 nM,–,–,–,–,–,7.5 µM,–
COC(=O)Nc1ccc(-c2cc([C@H](C[C@@H]3CCCN(C(C)=O)C3)NC(=O)/C=C/c3cc(Cl)ccc3-n3cnnn3)nnc2Cl)cc1,89 nM,–,–,–,–,–,8.8 µM,–
COC(=O)Nc1ccc(-c2ccnc([C@H](Cc3ccccc3)NC(=O)/C=C/c3cc(Cl)ccc3-n3cnnn3)c2)cc1,–,–,–,–,–,–,>40 µM,bioavailability [19]: 34%
COC(=O)Nc1ccc(-c2cc([C@H](Cc3ccccc3)NC(=O)/C=C/c3cc(Cl)ccc3-n3cnnn3)nnc2C(=O)O)cc1,11 nM,–,–,–,–,–,32 µM,–

# Continued by falling Ki [1], values first:
Ki [1],half-life [3],clearance [4],Vd [5],half-life [6],bioavailability [7],Compound,EC1.5 [2],further results
10 nM,5.1 min,9.2 mL/min/kg,1.2 L/kg,120 min,14%,COC(=O)Nc1ccc(-c2cc([C@H](Cc3ccccc3)NC(=O)/C=C/c3cc(Cl)ccc3-n3cnnn3)nnc2C)cc1,11 µM,Ki [8]: > 13300 nM; Ki [9]: 39300 nM; Ki [10]: > 3000 nM; Ki [11]: > 13300 nM; Ki [12]: > 6220 nM; Ki [13]: 1370 nM; Ki [14]: > 64400 nM; Ki [15]: > 53400 nM; Ki [16]: > 14700 nM; Ki [17]: > 29700 nM; Ki [18]: > 27200 nM
10 nM,12 min,–,–,–,–,COC(=O)Nc1ccc(-c2cc([C@H](Cc3cccc(F)c3)NC(=O)/C=C/c3cc(Cl)ccc3-n3cnnn3)nnc2Cl)cc1,17 µM,–
9.6 nM,8.6 min,6.3 mL/min/kg,2.3 L/kg,426 min,16%,COC(=O)Nc1ccc(-c2cc([C@H](Cc3ccccc3)NC(=O)/C=C/c3cc(Cl)ccc3-n3cnnn3)nnc2Cl)cc1,9.3 µM,Ki [8]: > 13300 nM; Ki [9]: > 73700 nM; Ki [10]: 200 nM; Ki [11]: > 13300 nM; Ki [12]: > 6220 nM; Ki [13]: > 6000 nM; Ki [14]: > 64400 nM; Ki [15]: 76600 nM; Ki [16]: 10100 nM; Ki [17]: > 29700 nM; Ki [18]: > 27200 nM
9.3 nM,20 min,5.1 mL/min/kg,1.5 L/kg,402 min,12%,COC(=O)Nc1ccc(-c2cc([C@H](Cc3ccc(F)cc3)NC(=O)/C=C/c3cc(Cl)ccc3-n3cnnn3)nnc2Cl)cc1,22 µM,–
7 nM,9.1 min,8.9 mL/min/kg,1.3 L/kg,108 min,18%,COC(=O)Nc1ccc(-c2cnnc([C@H](Cc3ccccc3)NC(=O)/C=C/c3cc(Cl)ccc3-n3cnnn3)c2)cc1,14 µM,Ki [8]: > 13300 nM; Ki [10]: 840 nM; Ki [11]: > 13300 nM; Ki [12]: > 6220 nM; Ki [13]: 268 nM; Ki [14]: 68000 nM; Ki [15]: 38100 nM; Ki [16]: > 14700 nM; Ki [17]: > 29700 nM; Ki [18]: 11900 nM
6.6 nM,36 min,24.7 mL/min/kg,1.2 L/kg,54 min,< 3%,COC(=O)Nc1ccc(-c2cc([C@H](CC(=O)N3CC[C@@H](O)C3)NC(=O)/C=C/c3cc(Cl)ccc3-n3cnnn3)c(Cl)nn2)cc1,1.6 µM,–
6.1 nM,–,–,–,–,–,COC(=O)Nc1ccc(-c2cc([C@H](Cc3ccccc3)NC(=O)/C=C/c3cc(Cl)ccc3-n3cnnn3)c(C)nn2)cc1,14 µM,–
4.1 nM,9.6 min,18.2 mL/min/kg,1.4 L/kg,66 min,< 3%,COC(=O)Nc1ccc(-c2cc([C@H](Cc3ccccc3)NC(=O)/C=C/c3cc(Cl)ccc3-n3cnnn3)cnn2)cc1,3.5 µM,–
4 nM,–,–,–,–,–,COC(=O)Nc1ccc(-c2cc([C@H](CC(=O)N3CCN(C)CC3)NC(=O)/C=C/c3cc(Cl)ccc3-n3cnnn3)c(Cl)nn2)cc1,0.9 µM,–
1.9 nM,31 min,15.5 mL/min/kg,2.1 L/kg,108 min,< 3%,COC(=O)Nc1ccc(-c2cc([C@H](Cc3ccccc3)NC(=O)/C=C/c3cc(Cl)ccc3-n3cnnn3)c(Cl)nn2)cc1,2.2 µM,Ki [8]: 3280 nM; Ki [9]: 22000 nM; Ki [10]: 1940 nM; Ki [11]: 10600 nM; Ki [12]: 3730 nM; Ki [13]: 192 nM; Ki [14]: 16300 nM; Ki [15]: 4490 nM; Ki [16]: 994 nM; Ki [17]: 13300 nM; Ki [18]: 29600 nM
